# An excerpt weighted towards active compounds, which were near 1.5% of everything screened.
# UCH37 inh: human UCH37 deubiquitinating enzyme inhibition; inhibition, % (no concentration beside the values); Q9Y5K5; purified proteasome/UCH37, Ub-AMC cleavage fluorescence; 330,000 compounds, 0.33% hits; AID 588478;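 active = mean inhibition over replicate wells above about 20%, limit read from the data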;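 also: 0% = compound-free wells with enzyme and 100% = wells lacking proteasome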
# Target sequence (Q9Y5K5 whole entry, looked up): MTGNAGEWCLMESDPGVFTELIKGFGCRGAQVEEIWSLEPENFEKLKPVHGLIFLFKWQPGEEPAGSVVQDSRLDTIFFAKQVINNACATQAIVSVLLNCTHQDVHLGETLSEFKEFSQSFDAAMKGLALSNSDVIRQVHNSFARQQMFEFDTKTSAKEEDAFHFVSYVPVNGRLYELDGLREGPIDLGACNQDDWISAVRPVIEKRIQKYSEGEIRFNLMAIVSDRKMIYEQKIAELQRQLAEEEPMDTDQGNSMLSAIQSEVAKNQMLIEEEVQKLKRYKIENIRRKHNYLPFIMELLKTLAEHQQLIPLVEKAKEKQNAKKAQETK
#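 system = Proteasome-associated human UCH37 deubiquitinase | amount = 0.15 nM proteasome as dispensed | medium = pH 7.4 Tris-HCl (50 mM) with ovalbumin, ATP-MgCl2, DTT | incubation = 30 min preincubation with enzyme, 25 min cleavage at room temperature | detection = AMC fluorescence 355/460 nm | read-out basis = percent inhibition | controls = no-proteasome and no-compound wells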
# CendR NRP1 mod: modulators of CendR peptide binding to human neuropilin-1; FAM-RPARPAR peptide binding to NRP-1, fluorescence polarization; inhibition, % at 25 µM; 360,000 compounds, 0.85% hits; AID 602438;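 active = inhibition or corrected inhibition above about 18%, plus a signal ratio from 0.5 to 1.5, limit read from the data, passing the limit was not always enough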
# DAGLB inhibitor: diacylglycerol lipase beta (human) inhibition; HEK293T DAGLB membrane lysate, EnzChek fluorogenic substrate; inhibition, % at 5.17 µM; 340,000 compounds, 0.059% hits; AID 504411; in the data active = inhibition above about 34%;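 also: 0% = enzyme with vehicle and 100% = wells lacking enzyme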
# CTSL1 counter: cathepsin L1 inhibition, PFM18AAP counter-screen; recombinant F. hepatica cathepsin L1, Z-Leu-Arg-MCA fluorescence; inhibition, % at 5.96 µM; 300,000 compounds, 0.49% hits;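 active = inhibition above the mean of all tested compounds plus 3 SD, set per screening campaign, cut at about 17% in these data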;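 also: 0% = plate median of test compound wells and 100% = 1 µM Z-Phe-Ala-diazomethylketone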
# MT1-MMP act inh: inhibitors of human MT1-MMP activation | HT1080 RFP-PRO-GFP cells, GFP/RFP ratio fluorescence, overnight; percent of plate control window, DMSO zero | GFP/RFP ratio change, % at 20 µM | 360,000 compounds, 0.061% hits | AID 651647;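 active = GFP/RFP ratio change of at least 30% with cell ATP level not reduced by more than half and red fluorescence within 50% of control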
#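 Assay system: RFP-PRO-GFP reporter HT1080 cells; read-out basis: GFP/RFP fluorescence ratio; benchmarks: DMSO wells and RFP-L50D-GFP cells; doses: 20 µM single dose, 1% DMSO; schedule: overnight cell settling, then overnight compound exposure, 37 °C, 5% CO2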
# Starred values were filed as active, the others as inactive; x = no result shown.
SMILES,UCH37 inh,CendR NRP1 mod,DAGLB inhibitor,CTSL1 counter,MT1-MMP act inh
O=C1CCCc2c1cc(C(=O)NC1CCSC1=O)c(=O)n2-c1ccccc1 (stereo not drawn),-2,30*,1,0,-1
O=c1oc(Nc2ccccc2F)nc2ccccc12,-4,37*,-1,-1,1
O=C(NN=Cc1ccc(OCc2ccccc2)cc1)c1ccncc1,-66,x,x,x,x
CCCN1C=CC(=C/C=C(\C#N)C(=O)OCC)C=C1,x,x,x,15,x
CN1CCc2cccc3c2[C@@H]1Cc1ccc(O)c(O)c1-3,-3,26*,2,1,8
COC(=O)[C@H](CC(C)C)NS(=O)(=O)c1ccccc1,1,23*,-1,-3,-2
O=C1OC(N2C(=O)CC[C@H]2C(=O)NCC2CCCO2)c2ccccc21 (stereo partly drawn),0,22*,-5,8,4
O=C(c1cccs1)N1CC=C(c2ccccc2)CC1,x,17*,-9,x,-1
COc1cc(OC)cc(C(=O)N[C@H](C(=O)OCC(=O)c2ccc(F)cc2)C(C)C)c1,5,16,-7,18*,-7
CCO[C@@H]1OC(C(=O)NCc2ccccc2)=C[C@H](c2ccc(Br)cc2)[C@H]1CCCO,2,24*,-4,-1,-4
Cc1ccc(OCC(=O)NN=C2CC(=O)CC(C)(C)C2)c(Br)c1,3,x,x,x,x
COC(=O)c1cc2c(n1S(=O)(=O)c1ccc(C)cc1)C(=O)C(=O)c1[nH]cc(C(=O)OCc3ccccc3)c1-2,x,27*,12,x,20
NC(=O)[C@@H]1CCCN1C(=O)[C@@H](Cc1cnc[nH]1)NC(=O)[C@@H]1CCC(=O)N1,1,-7,-3,x,0
O=C(CCl)Nc1cc(-c2ccccc2)nn1-c1ccccc1,8,2,2,68*,-5
CCCNC(=O)CCn1c(=S)oc2ccccc21,-2,-10,2,-4,1
Cc1ccc(S(=O)(=O)/N=C2\C(=O)c3ccccc3C([O-])=C2n2cc[n+](CCC(C)C)c2)cc1,31*,31*,7,7,-61
O=C(NNC(=O)c1ccccc1Cl)c1ccccc1Cl,2,15,2,2,2
CCOC(=O)c1csc(COc2ccc(OC)cc2)n1,0,30*,-13,-5,1
O=C(NNC(=O)c1cc(S(=O)(=O)N2CCOCC2)c(Cl)cc1Cl)c1ccccc1F,4,17*,1,x,2
O=C(CNC(=O)c1ccc(S(=O)(=O)N2CCCC2)cc1)NN=Cc1ccc(Cl)cc1Cl,6,x,x,x,x
O=C1C2C3C=CC(C3)C2C(=O)N1CNc1ccc(O)cc1 (stereo not drawn),x,x,x,71*,x
COc1ccc(S(=O)(=O)N2CCC(C(=O)NCCC3=CCCCC3)CC2)cc1C,22*,10,-3,1,-5
COc1ccc(N(C(=O)c2cccnc2)S(=O)(=O)c2ccccc2)cc1,5,24*,-1,-4,-4
OC(CN1CCN(c2ccccc2)CC1)c1c[nH]c2ccccc12 (stereo not drawn),24*,-11,-1,0,0
COc1ccc2ccccc2c1C=NNC(=O)c1ccc([N+](=O)[O-])cc1,5,x,x,x,x
SMILES,UCH37 inh,CendR NRP1 mod,DAGLB inhibitor,CTSL1 counter,MT1-MMP act inh
Cc1ccc(C=NNC(=O)CSc2nc3ccccc3[nH]2)o1,-1,x,x,x,x
COc1ccc(NC(=O)/C=C/c2cccc(F)c2)cn1,9,19*,-1,-1,-12
O=C(N/C(=C/C=C/c1ccccc1)C(=O)N1CCCCC1)c1ccc([N+](=O)[O-])cc1,3,5,-2,18*,-2
CCO[C@H]1OC(C(=O)NCc2ccccc2)=C[C@@H](c2ccc(C(F)(F)F)cc2)[C@@H]1CCCO,4,15,-2,3,-2
COc1ccc(OC)c(NC(=O)c2sc3nc(Cc4ccccc4)cc(C(F)(F)F)c3c2N)c1,-8,24*,-4,0,-48
CCc1cc(C(=O)NNC(=O)CCl)sc1C,6,-4,-1,90*,-4
COc1cc(C=NNc2nc3c(c(=O)n(C)c(=O)n3C)n2Cc2ccccc2)ccc1OC(=O)c1ccco1,-68,x,x,x,x
COc1ccccc1C=NNC(=O)Cn1cnc([N+](=O)[O-])n1,3,x,x,x,x
COc1ccc(COc2cc(-c3cccc(OC)c3)nc3ccc(NC(=O)c4ccc(N(C)C)cc4)cc23)cc1,-19,28*,2,3,5
COc1ccc(NC(=O)N2CCCC(CCC(=O)N(C)CCc3ccccn3)C2)cc1 (stereo not drawn),1,18,0,70*,10
COC(C[C@H]1O[C@@H]1[C@H](O)[C@H](C)OCc1ccccc1)OC,1,26*,0,-2,1
COC(=O)c1ccccc1-c1ccc(C=O)o1,4,-11,-4,1,1
CC(Cc1ccccc1)=NNC(=O)CNC(=O)c1ccccc1,1,x,x,x,x
Cn1c(=O)c2cc(NCc3ccccc3)nnc2n(C)c1=O,0,10,-7,57*,18
CCOC(=O)c1c(S(=O)(=O)NCC2CCN(Cc3cccc(F)c3)CC2)c(C)n(C)c1C,5,3,-4,44*,-2
CC(=O)N1CCN(S(=O)(=O)c2cccc(C(=O)NNC(=O)Cn3nc(C)cc3C)c2)CC1,6,0,-1,x,9
CCCCS/C(N)=N/N=Cc1cc(C)ccc1O,-1,x,x,x,x
Oc1oc(-c2ccccc2)nc1/C=N/c1nccs1,x,4,0,45*,2
CC(=O)Nc1ccc(S(=O)(=O)NC(C)C(=O)NCC(c2ccco2)N(C)C)cc1 (stereo not drawn),-23,27*,0,x,0
COc1ccc(C2CC(c3ccccc3)=NN2C(=O)COC(=O)CNC(=O)c2ccccc2)cc1 (stereo not drawn),0,-7,2,31*,2
Nc1nc(NCCc2ccccc2)nc(NCc2ccccc2)c1[N+](=O)[O-],1,-2,-4,8,-2
Cc1ccc(NN=C2CCS(=O)(=O)c3sccc32)cc1,1,x,x,x,x
N#C/C(=C(/O)CSc1ccccn1)c1nc2ccccc2s1,16,-16,2,11,-5
O=C(NCCN1CCOCC1)/C(=C\c1ccccc1Cl)NC(=O)c1ccccc1,4,0,-1,19*,3
Cn1nc(C(F)(F)F)c(C#N)c1N1CCN(c2cccc(C(F)(F)F)c2)CC1,-4,39*,-4,8,-6
O=C(Cc1ccc(F)cc1)NN=Cc1ccncc1,-27,x,x,x,x
COc1ccccc1NS(=O)(=O)c1cccc(C(=O)NN=Cc2ccc3c(c2)OCCO3)c1,-3,x,x,x,x
O=C(Cn1c(C(F)(F)F)nc2ccccc21)NN=Cc1ccco1,3,x,x,x,x
COC(=O)CN(C#N)c1nc(SC)nc(N(C)C)n1,5,-6,-3,29*,6

# Source: PubChem (several laboratories)
